14 molecules from PubChem BioAssay can be followed below.

Calls of active or inactive are those of the source.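 How the source made its calls, unless noted: active means fluorescence slope after compound addition differing from the mean of all tested samples at 99.7% confidence, mostly higher but some lower; inactive means the rest.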

What is called inhibition is the drop in the measured response relative to a control, in per cent.

A short description of assay [1]: inhibitors of TNFa-induced NFkB p65 translocation, primary screen, imaging, HUVEC, MLSMR starter and 10KST1 sets (AID 438;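 active means inhibition above 20% together with a positive visual image hit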;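 further: compound added about 3h40 before a 20 min TNFalpha stimulation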;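 on inhibition: signal is the nuclear over cytoplasmic p65 intensity ratio per well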). As to conditions: HUVEC TNFa-induced p65 nuclear translocation; cell count: measured here: nuclei count (cytotoxicity indicator), at 2.08 µM; inhibition: at 2 µM, stronger effect = higher value, 0% TNFa-plus-vehicle, 100% no-TNFa wells.
Assay [2] in a line: inhibitors of mutant huntingtin aggregation, primary screen, imaging, exon1htt(103Q)mCFP cells, high-content imaging (AID 483;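 active means visual image review flags a hit and inhibition of aggregation exceeds 20%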;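 further: compound exposure lasted 3 days before fixation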;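 on nuclei count: percent of the per-plate median nuclei count of sample wells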). The note with it: exon1htt(103Q)mCFP cell line, aggregate imaging, at 2 µM; inhibition of aggregation: stronger effect = higher value; nuclei count: measured here: cell count, toxicity.
Assay [3] is described as follows: inhibitors of E-selectin induction by TNFa, primary screen, imaging, HUVEC, immunofluorescence, MLSMR starter and 10KST1 sets (AID 487;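 active means visually confirmed hit in the image check and inhibition above 20%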;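 on inhibition: signal is fraction of cell area covered by stained E-selectin grains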;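 on nuclei count: 100% = median nuclei count of all wells on the same plate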). The note with it: HUVEC TNFalpha-induced E-selectin immunofluorescence imaging, at 2 µM; inhibition: stronger effect = higher value; nuclei count: measured here: cell number, toxicity.
Assay [4] deals with Voltage-gated potassium channel subunit beta-2 (Rattus norvegicus) (UniProt P62483). Description: KvBeta enzyme negative modulators, primary screen, biochemical, NADPH fluorescence (AID 622;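 active means fluorescence slope higher than the sample average by over 3 SD, cut at about -0.22 in these data, passing the limit was not always enough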;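 further: slope of raw intensity against log time taken from 70 to 1610 s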). As to conditions: recombinant KvBeta, 4-cyanobenzaldehyde reduction, at 10 µM, stronger effect = higher value.
Chain of Voltage-gated potassium channel subunit beta-2 (Rattus norvegicus) (P62483 whole entry, looked up): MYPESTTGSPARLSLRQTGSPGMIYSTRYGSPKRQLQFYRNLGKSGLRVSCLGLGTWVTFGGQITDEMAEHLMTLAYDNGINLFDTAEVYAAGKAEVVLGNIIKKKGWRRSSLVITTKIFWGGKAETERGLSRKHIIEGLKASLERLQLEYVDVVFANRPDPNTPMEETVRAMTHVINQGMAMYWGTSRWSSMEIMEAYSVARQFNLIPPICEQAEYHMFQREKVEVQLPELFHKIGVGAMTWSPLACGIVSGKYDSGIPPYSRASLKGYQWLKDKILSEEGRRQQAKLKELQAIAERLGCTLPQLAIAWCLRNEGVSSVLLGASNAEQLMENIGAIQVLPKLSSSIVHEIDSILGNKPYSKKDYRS
The target is the same in assay [5]. As to the kind of experiment: KvBeta positive modulators, primary screen, biochemical, NADPH fluorescence (AID 623;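 active means NADPH fluorescence slope more negative than the mean of all samples by about 3 SD, 99.7% confidence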;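 further: fluorescence intensity change per second fitted from 20 to 320 s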). The note with it: Recombinant KvBeta, NADPH fluorescence decrease slope, 10 min; at 10 µM; stronger effect = lower value.
In assay [6] the target is Muscarinic acetylcholine receptor M4 (Homo sapiens) (UniProt P08173). Description: compounds altering M4/GIRK thallium flux, either direction, primary screen, M4 allosteric agonist project, cell-based, HEK293 M4/GIRK, BTC-AM (AID 625).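 Further: thallium influx through GIRK channels coupled to M4 in HEK293 cells with BTC-AM dye.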 The note with it: at 10 µM, actives lie on both sides. The essentials: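 System: HEK293 cells with M4 receptor and GIRK channels | Incubation: Cells overnight at 37 °C, BTC-AM loading 1 h, reads 2 min total | Technique: Kinetic BTC-AM fluorescence sampled at 1 Hz, 10 s pre-addition baseline | Measure: Post-addition slope, 15–24 s, of baseline-normalized fluorescence | Control set: Carbachol positive, DMSO negative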
Chain of Muscarinic acetylcholine receptor M4 (Homo sapiens) (P08173 whole entry, looked up): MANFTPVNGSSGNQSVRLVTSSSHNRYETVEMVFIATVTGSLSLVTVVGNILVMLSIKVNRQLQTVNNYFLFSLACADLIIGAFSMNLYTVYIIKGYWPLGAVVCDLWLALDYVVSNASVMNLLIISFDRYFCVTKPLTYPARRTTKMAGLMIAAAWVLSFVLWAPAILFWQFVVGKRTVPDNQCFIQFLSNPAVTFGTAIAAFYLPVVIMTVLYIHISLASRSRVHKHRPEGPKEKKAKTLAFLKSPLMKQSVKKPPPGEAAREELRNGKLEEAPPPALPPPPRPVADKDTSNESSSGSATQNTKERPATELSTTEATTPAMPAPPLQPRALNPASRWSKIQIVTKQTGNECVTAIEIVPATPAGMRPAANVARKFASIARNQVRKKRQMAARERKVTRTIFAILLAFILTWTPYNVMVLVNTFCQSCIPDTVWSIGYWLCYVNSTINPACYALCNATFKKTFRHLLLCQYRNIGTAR

A short description of assay [7]: inhibitors of Sendai virus-induced IRF3 signaling, primary screen, TLR/RLR signaling modifier project, cell-based, Sendai virus stimulus, luciferase, 10K MLSCN set (AID 602276;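 active means inhibition at or above 50% at 10 µM; inactive means inhibition below 50%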;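 further: firefly luciferase from ISG56 promoter only with Renilla not read in this screen; 0% = Sendai virus plus DMSO and 100% = medium plus DMSO without virus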). As to conditions: HEK293 RL24 IRF3 luciferase reporter, at 10 µM, stronger effect = higher value. A general note: Reporter assays use an easily measured gene product as a stand-in for the process of interest.

Assay [8] in a line: inhibitors of poly I:C-induced TLR3 signaling, primary screen, cell-based, poly I:C stimulus, luciferase, 10K MLSCN set (AID 602277;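 active means inhibition of the reporter signal at or above 50%; inactive means inhibition below 50%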). As to conditions: HEK293-TLR3 RL24 IRF3 luciferase reporter, at 10 µM, stronger effect = higher value.

For the molecule `COc1ccc(C(C(C(=O)c2cccs2)N2CCOCC2)N2CCOCC2)cc1OC` (centres undefined), the cell count in assay [1] amounted to 704. Also, the inhibition in assay [1] is 3.6% (inactive); in assay [3], 15.2% (inactive); in assay [7], 8.73% (inactive); in assay [8], 2.75% (inactive). Moreover, the inhibition of aggregation in assay [2] was 6.6% (inactive). The nuclei count in assay [2] amounted to 115%; in assay [3], 106%. Also, the fluorescence slope in assay [4] is -0.603 (inactive); in assay [6] it was 0.00372 (inactive). In addition, in assay [5], the NADPH fluorescence slope is -3.1e-05 (inactive).
In the case of `Cc1cc(=O)n2[nH]c(COc3ccccc3)nc2n1`, the cell count in assay [1] turned out to be 203. Moreover, the inhibition is -7.9% (inactive) in assay [1], -85.5% (inactive) in assay [3], 6.61% (inactive) in assay [7] and 14.8% (inactive) in assay [8]. In assay [2], the inhibition of aggregation was 31.3% (inactive). For the same molecule, the nuclei count stood at 101% in assay [2] and 91.6% in assay [3]. Also, the fluorescence slope in assay [4] was -0.531 (inactive); in assay [6], 0.00471 (inactive). In addition, the NADPH fluorescence slope in assay [5] was -4.3e-05 (inactive).
For the molecule `COc1ccc(C2CC(=O)c3cnc(NC(=O)c4ccccc4OC)nc3C2)c(OC)c1` (centres undefined), the cell count in assay [1] is 434. Besides, the inhibition in assay [1] was -6.7% (inactive); in assay [3] it was -80.1% (inactive); in assay [7], 14.1% (inactive); in assay [8] it was 6.68% (inactive). In addition, the inhibition of aggregation in assay [2] was 15% (inactive). For the same molecule, the values for the nuclei count in assay [2] and in assay [3] were 94.2% and 107%, respectively. The results for the fluorescence slope in assay [4] and in assay [6] were -0.459 (inactive) and 0.00664 (inactive), respectively. In assay [5], the NADPH fluorescence slope was 0.000189 (inactive).
For the molecule `O=C(COc1ccccc1Cl)OCC(=O)N1CCN(S(=O)(=O)c2ccccc2)CC1`, the cell count in assay [1] worked out at 270. The inhibition in assay [1] was 2.6% (inactive); in assay [3], -107% (inactive); in assay [7], 16.4% (inactive); in assay [8], 21% (inactive). Besides, in assay [2], the inhibition of aggregation is -0.5% (inactive). Further, the figures for the nuclei count in assay [2] and in assay [3] were 107% and 119%, respectively. Also, the fluorescence slope is -0.438 (inactive) in assay [4] and 0.00565 (inactive) in assay [6]. Also, in assay [5], the NADPH fluorescence slope was 7.9e-05 (inactive).
For the molecule `Cn1cnnc1SCC(=O)NCc1cccc(C(F)(F)F)c1`, the cell count in assay [1] was 352. Further, the inhibition is 1.1% (inactive) in assay [1], -95.6% (inactive) in assay [3], 4.51% (inactive) in assay [7] and 3.97% (inactive) in assay [8]. In addition, the inhibition of aggregation in assay [2] is 0.1% (inactive). Also, the nuclei count in assay [2] was found to be 116%; in assay [3], 118%. Also, the figures for the fluorescence slope in assay [4] and in assay [6] were -0.532 (inactive) and 0.00701 (inactive), respectively. Also, the NADPH fluorescence slope in assay [5] was 3.5e-05 (inactive).
Consider `CCN1CCN(c2c(Cl)cccc2NC(=O)c2ccco2)CC1`, for which, in assay [1], the cell count was 248. Moreover, the inhibition in assay [1] was 10.6% (inactive); in assay [3], -12.4% (inactive); in assay [7], 1.94% (inactive); in assay [8] it was 29.2% (inactive). In assay [2], the inhibition of aggregation was -8.4% (inactive). Further, the nuclei count in assay [2] was 77.9%; in assay [3], 84.2%. The figures for the fluorescence slope in assay [4] and in assay [6] were -0.531 (inactive) and 0.00466 (inactive), respectively. Further, the NADPH fluorescence slope in assay [5] is -2.5e-05 (inactive).
For the molecule `COc1cc(NS(=O)(=O)c2ccc(Br)s2)cc(OC)c1`, in assay [1], the cell count came to 596. Also, the inhibition was 10.2% (inactive) in assay [1], -77.9% (inactive) in assay [3], 9.26% (inactive) in assay [7] and 10% (inactive) in assay [8]. In addition, in assay [2], the inhibition of aggregation was -27.3% (inactive). In addition, the nuclei count in assay [2] was 99.5%; in assay [3], 94.3%. Also, the fluorescence slope was -0.402 (inactive) in assay [4] and 0.00547 (inactive) in assay [6]. Also, the NADPH fluorescence slope in assay [5] was 6.7e-05 (inactive).
In the case of `CC(C(=O)N1c2ccc(F)cc2CCC1C)N1C(=O)c2ccccc2C1=O` (centres undefined), the cell count in assay [1] was 490. In addition, the inhibition is 5% (inactive) in assay [1], -158% (inactive) in assay [3], 10.8% (inactive) in assay [7] and 11.7% (inactive) in assay [8]. Further, in assay [2], the inhibition of aggregation is 1.1% (inactive). In addition, the values for the nuclei count in assay [2] and in assay [3] were 118% and 138%, respectively. Besides, the fluorescence slope is -0.452 (inactive) in assay [4] and 0.00501 (inactive) in assay [6]. Besides, the NADPH fluorescence slope in assay [5] was -4.6e-05 (inactive).
In the case of `CCOC(=O)c1nn(-c2sc(C(=O)OC)c(C)c2C(=O)OC)cc1O`, the cell count in assay [1] worked out at 449. The inhibition in assay [1] was -6.2% (inactive); in assay [3] it was 0.1% (inactive); in assay [7], 20.5% (inactive); in assay [8], 24.1% (inactive). In addition, the inhibition of aggregation in assay [2] was 1% (inactive). The nuclei count in assay [2] came to 94.5%; in assay [3], 108%. For the same molecule, the fluorescence slope was -0.518 (inactive) in assay [4] and 0.00503 (inactive) in assay [6]. Further, the NADPH fluorescence slope in assay [5] is -3.7e-05 (inactive).
In the case of `Cc1cccc(-n2ncc(C#N)c2N)c1`, the cell count in assay [1] worked out at 644. Besides, the inhibition was -3% (inactive) in assay [1], -44.1% (inactive) in assay [3], 18% (inactive) in assay [7] and 12.7% (inactive) in assay [8]. The inhibition of aggregation in assay [2] was 11.6% (inactive). Moreover, the nuclei count came to 97% in assay [2] and 144% in assay [3]. Besides, the fluorescence slope in assay [4] is -0.482 (inactive); in assay [6], 0.00451 (inactive). The NADPH fluorescence slope in assay [5] was -2.8e-06 (inactive).
Regarding `N#CC(C(=O)CCN1C(=O)C2CC=CCC2C1=O)c1nc2ccccc2[nH]1` (centres undefined), the cell count in assay [1] is 286. The inhibition is -5.7% (inactive) in assay [1], -88.1% (inactive) in assay [3], 18.4% (inactive) in assay [7] and 17.1% (inactive) in assay [8]. In addition, in assay [2], the inhibition of aggregation was 4.5% (inactive). Also, the nuclei count in assay [2] stood at 93.8%; in assay [3], 123%. The fluorescence slope in assay [4] is -0.524 (inactive); in assay [6], 0.00584 (inactive). Also, the NADPH fluorescence slope in assay [5] is 5.4e-05 (inactive).
In the case of `O=C(NC1CC2CCC1C2)c1ccc(CN2CCOCC2)cc1` (centres undefined), the cell count in assay [1] came out at 362. Further, the inhibition in assay [1] was 6.1% (inactive); in assay [3], -7.2% (inactive); in assay [7], -25.1% (inactive); in assay [8] it was -53.4% (inactive). Also, the inhibition of aggregation in assay [2] is 4.3% (inactive). Moreover, the values for the nuclei count in assay [2] and in assay [3] were 91.8% and 99.5%, respectively. The fluorescence slope is -0.466 (inactive) in assay [4] and 0.0046 (inactive) in assay [6]. Moreover, the NADPH fluorescence slope in assay [5] is -5.1e-05 (inactive).
In the case of `COc1c2ccoc2nc2c(OC)c(OCC(O)C(C)(C)O)ccc12` (centres undefined), the cell count in assay [1] was determined as 411. Also, the inhibition in assay [1] was -1.6% (inactive); in assay [3], -62.9% (inactive); in assay [7], 15.7% (inactive); in assay [8] it was 7.86% (inactive). In addition, the inhibition of aggregation in assay [2] is -14.6% (inactive). Besides, the nuclei count in assay [2] came to 101%; in assay [3] it was 138%. Also, the fluorescence slope was -0.11 (inactive) in assay [4] and 0.00374 (inactive) in assay [6]. Also, the NADPH fluorescence slope in assay [5] is -1.8e-05 (inactive).
In the case of `COc1cccc(-n2c(C)nc3c(cnn3-c3ccc(C)cc3)c2=O)c1`, the cell count in assay [1] was 684. Also, the inhibition in assay [1] is -5% (inactive); in assay [3] it was -67.2% (inactive); in assay [7], -34.8% (inactive); in assay [8] it was -67.9% (inactive). In addition, the inhibition of aggregation in assay [2] was 2.3% (inactive). Besides, the values for the nuclei count in assay [2] and in assay [3] were 111% and 118%, respectively. Also, the fluorescence slope in assay [4] is -0.577 (inactive); in assay [6], 0.00597 (inactive). For the same molecule, in assay [5], the NADPH fluorescence slope is 2.9e-06 (inactive).
